Test results: ChEMBL document CHEMBL1133504 (J Med Chem, 2000)

Experiments:
[1] = Evaluated for time required to reach maximum concentration in plasma; assay type: ADME
[2] = Evaluated for Pharmacokinetic property: Area under the curve; assay type: ADME; set-up: concentration or dose not given beside the values
Syrian golden hamster = test: Suppression of Hamster ethanol intake by 0.07 mmol o.d. i.p.; assay type: functional, Mesocricetus auratus
Procedure, shortened: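 Male Syrian golden hamsters (80-120 g) at 23 °C on a 12/12-h cycle had free access to chow, water and 15% ethanol. Baseline was 6 days of daily ip saline with 0.5% DMSO. Then 0.07 mmol ip daily for 6 days. 24-h ethanol intake recorded. Mean ± SD of 4-6 hamsters.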

[3] = system: Aldehyde dehydrogenase, mitochondrial (Mesocricetus auratus); test: Accumulation of 5 HIAL in isolated Hamster Liver Mitochondria at 0.3 uM.
[4] = system: Aldehyde dehydrogenase, mitochondrial (Mesocricetus auratus); test: Accumulation of 5 HIAL in isolated Hamster Liver Mitochondria at 0.9 uM.
[5] = system: Aldehyde dehydrogenase, mitochondrial (Mesocricetus auratus); test: Accumulation of 5 HIAL in isolated Hamster Liver Mitochondria at 3 uM.
[6] = system: Aldehyde dehydrogenase, mitochondrial (Mesocricetus auratus); test: Accumulation of 5 HIAL in isolated Hamster Liver Mitochondria at 9 uM.
[7] = molecular target: Monoamine oxidase (Mesocricetus auratus); test: Inhibition of Hamster Liver mitochondrial Monoamine oxidase.
Mesocricetus auratus [8] = organism: Mesocricetus auratus; test: Evaluated for the 5-HIAL accumulation in isolated Hamster Liver Mitochondria at the 3 uM
Mesocricetus auratus [9] = organism: Mesocricetus auratus; test: Evaluated for percentage inhibition of 5-HIAA formation in isolated Hamster Liver Mitochondria at the 9 uM

O=c1c(-c2ccc(O)cc2)coc2cc(O)cc(O)c12 [GENISTEIN]
Tmax [1]: 1 h | AUC [2]: 134 nM hr ml | Suppression (Syrian golden hamster): 0%

O=c1c(-c2ccc(O)cc2)coc2cc(OCCCCCCBr)ccc12
Tmax [1]: 2 h | Control [3]: 144% | Control [4]: 112% | AUC [2]: 62 nM hr ml | Control [5]: 108% | Control [6]: 74% | Suppression (Syrian golden hamster): 29% | IC50 [7]: 2000 nM

O=c1cc(-c2ccccc2)oc2cc(O)cc(O)c12 [CHRYSIN]
Tmax [1]: 1 h | AUC [2]: 110 nM hr ml | Suppression (Syrian golden hamster): 0%

O=c1c(-c2ccc(O)cc2)coc2cc(OCCCBr)ccc12
Tmax [1]: 2 h | Control [3]: 75.8% | Control [4]: 57.8% | AUC [2]: 73 nM hr ml | Control [5]: 34.7% | Control [6]: 20.5% | Suppression (Syrian golden hamster): 0% | IC50 [7]: 150 nM

O=c1cc(-c2ccccc2)oc2c(O)c(O)ccc12 [7,8-DIHYDROXYFLAVONE]
Tmax [1]: 0.5 h | Control (Mesocricetus auratus [8]): 79.1% | AUC [2]: 111 nM hr ml | Suppression (Syrian golden hamster): 0%

CCOc1ccc2c(=O)c(-c3ccc(O)cc3)coc2c1
Tmax [1]: 1 h | Control [3]: 88.6% | Control [4]: 62.9% | AUC [2]: 38 nM hr ml | Control [5]: 34.3% | Control [6]: 17.8% | Suppression (Syrian golden hamster): 0% | IC50 [7]: 300 nM

COc1ccc(-c2coc3cc(O)cc(O)c3c2=O)cc1 [BIOCHANIN]
Tmax [1]: 1 h | AUC [2]: 99 nM hr ml | Suppression (Syrian golden hamster): 0%

O=C(O)CCCCCCCCCOc1ccc2c(=O)c(-c3ccc(O)cc3)coc2c1
Tmax [1]: 0.5 h | Control [3]: 234% | Control [4]: 233% | AUC [2]: 73 nM hr ml | Control [5]: 189% | Control [6]: 129% | Suppression (Syrian golden hamster): 84% | IC50 [7]: 10000 nM

O=C(O)CCCCCCCCCCOc1ccc2c(=O)c(-c3ccc(O)cc3)coc2c1
Tmax [1]: 0.5 h | AUC [2]: 56 nM hr ml | Suppression (Syrian golden hamster): 86%

O=C(O)CCCCCOc1ccc2c(=O)c(-c3ccc(O)cc3)coc2c1
Tmax [1]: 0.5 h | AUC [2]: 77 nM hr ml | Suppression (Syrian golden hamster): 69%

O=c1c(-c2ccc(O)cc2)coc2cc(OCCC3OCCCO3)ccc12
Tmax [1]: 0.5 h | Control [3]: 165% | Control [4]: 176% | AUC [2]: 99 nM hr ml | Control [5]: 141% | Control [6]: 86.1% | Suppression (Syrian golden hamster): 32% | IC50 [7]: 7000 nM

O=c1c(-c2ccc(O)cc2)coc2cc(OCC(O)CO)ccc12 (stereo not drawn)
Tmax [1]: 0.5 h | Control [3]: 112% | Control [4]: 97.5% | AUC [2]: 141 nM hr ml | Control [5]: 63% | Control [6]: 30.5% | Suppression (Syrian golden hamster): 0% | IC50 [7]: 1700 nM

O=c1c(-c2ccc(O)cc2)coc2cc(OCCCCBr)ccc12
Tmax [1]: 2 h | Control [3]: 112% | Control [4]: 116% | AUC [2]: 68 nM hr ml | Control [5]: 87.7% | Control [6]: 42.9% | Suppression (Syrian golden hamster): 14% | IC50 [7]: 4000 nM

O=c1c(-c2ccc(O)cc2)coc2cc(O[C@@H]3O[C@H](CO)[C@@H](O)[C@H](O)[C@H]3O)ccc12 [DAIDZIN]
Tmax [1]: 1 h | AUC [2]: 120 nM hr ml | Suppression (Syrian golden hamster): 62%

O=c1c(-c2ccc(O)cc2)coc2cc(O)ccc12 [DAIDZEIN]
Tmax [1]: 1 h | inhibition (Mesocricetus auratus [9]): 80.6% | AUC [2]: 130 nM hr ml | Suppression (Syrian golden hamster): 22%

C=CCOc1ccc2c(=O)c(-c3ccc(O)cc3)coc2c1
Tmax [1]: 1 h | Control [3]: 106% | Control [4]: 91% | AUC [2]: 29 nM hr ml | Control [5]: 56.1% | Control [6]: 26.7% | Suppression (Syrian golden hamster): 0% | IC50 [7]: 450 nM

O=C(O)CCCCCCOc1ccc2c(=O)c(-c3ccc(O)cc3)coc2c1
Tmax [1]: 0.5 h | Control [3]: 310% | Control [4]: 265% | AUC [2]: 68 nM hr ml | Control [5]: 228% | Control [6]: 192% | Suppression (Syrian golden hamster): 69% | IC50 [7]: 2100 nM
